In brackets after ≈: the same amount, converted by molar mass.
Legend:
MCF7 [1] = test: Decrease in glutathione level in human MCF7 cells; format: functional, cell-based
MCF7 [2] = test: Effect on RNA level in human MCF7 cells assessed per 10 '6 cells at 10 ug/ml after 24 hrs (reference value: 11.50 +/- 0.70 ug/10^6 cells); format: functional
How it was run: (§1)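 After 24 h exposure of MCF-7 cells to compound at 2, 5, 10 or 20 µg/ml at 37 °C, nucleic acids were precipitated from cell homogenates. DNA was extracted and assayed by the Zhou et al. method, and RNA by a kit-derived procedure. Results given per 10⁶ cells as means ± S.E. of four experiments versus untreated control.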

MCF7 [3] = test: Effect on hydrogen peroxide level in human MCF7 cells assessed per mg protein at 20 ug/ml by Wolf's method after 24 hrs (reference value: 12.50 +/- 1.54 nmol/mg of protein); format: functional
MCF7 [4] = test: Effect on DNA level in human MCF7 cells assessed per 10 '6 cells at 20 ug/ml after 24 hrs (reference value: 6.80 +/- 0.70 ug/10^6 cells); format: functional; how it was run: as §1
MCF7 [5] = test: Effect on RNA level in human MCF7 cells assessed per 10 '6 cells at 2 ug/ml after 24 hrs (reference value: 11.50 +/- 0.70 ug/10^6 cells); format: functional; how it was run: as §1
MCF7 [6] = test: Effect on hydrogen peroxide level in human MCF7 cells assessed per mg protein at 5 ug/ml by Wolf's method after 24 hrs (reference value: 12.50 +/- 1.54 nmol/mg of protein); format: functional
MCF7 [7] = test: Effect on glutathione level in human MCF7 cells assessed per mg protein at 20 ug/ml by Ellman method after 24 hrs (reference value: 39.82 +/- 4.20 nmol/mg of protein); format: functional
MCF7 [8] = test: Decrease in RNA level in human MCF7 cells assessed per 10 '6 cells after 24 hrs relative to control; format: functional, cell-based; how it was run: as §1
MCF7 [9] = test: Effect on hydrogen peroxide level in human MCF7 cells assessed per mg protein at 10 ug/ml by Wolf's method after 24 hrs (reference value: 12.50 +/- 1.54 nmol/mg of protein); format: functional
MCF7 [10] = test: Effect on DNA level in human MCF7 cells assessed per 10 '6 cells at 2 ug/ml after 24 hrs (reference value: 6.80 +/- 0.70 ug/10^6 cells); format: functional; how it was run: as §1
MCF7 [11] = test: Effect on SOD level in human MCF7 cells assessed per mg protein at 5 ug/ml after 24 hrs (reference value: 27.61+/- 3.72 U/mg of protein); format: functional
MCF7 [12] = test: Effect on glutathione peroxidase level in human MCF7 cells assessed per mg protein at 20 ug/ml after 24 hrs (reference value: 11.20 +/- 1.36 U/mg of protein); format: functional
MCF7 [13] = test: Effect on CAT level in human MCF7 cells assessed per mg protein at 5 ug/ml after 24 hrs (reference value: 7.90+/- 0.67 U/mg of protein); format: functional
MCF7 [14] = test: Antiproliferative activity against human MCF7 cells after 24 hrs by MTT assay; format: functional, cell-based; conditions: for IC50: MCF7, 24 h
How it was run: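 MCF-7 cells (DMEM, 10% heat-inactivated FCS, penicillin/streptomycin, 37 °C, 5% CO2) plated at 0.65 × 10⁵ cells/well and given 24 h to attach. Exposed to compound or cisplatin at 2, 5, 10 or 20 µg/ml for 24 h at 37 °C. MTT added for 4 h, formazan dissolved in DMSO, absorbance read at 570 nm. Viability taken relative to untreated cells and IC50 derived.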

MCF7 [15] = test: Increase in hydrogen peroxide level in human MCF7 cells; format: functional, cell-based
MCF7 [16] = test: Effect on SOD level in human MCF7 cells assessed per mg protein at 10 ug/ml after 24 hrs (reference value: 27.61+/- 3.72 U/mg of protein); format: functional
MCF7 [17] = test: Effect on CAT level in human MCF7 cells assessed per mg protein at 20 ug/ml after 24 hrs (reference value: 7.90+/- 0.67 U/mg of protein); format: functional
MCF7 [18] = test: Effect on DNA level in human MCF7 cells assessed per 10 '6 cells at 10 ug/ml after 24 hrs (reference value: 6.80 +/- 0.70 ug/10^6 cells); format: functional; how it was run: as §1
MCF7 [19] = test: Decrease in glutathione peroxidase level in human MCF7 cells; format: functional, cell-based
MCF7 [20] = test: Effect on glutathione peroxidase level in human MCF7 cells assessed per mg protein at 2 ug/ml after 24 hrs (reference value: 11.20 +/- 1.36 U/mg of protein); format: functional
MCF7 [21] = test: Effect on SOD level in human MCF7 cells assessed per mg protein at 20 ug/ml after 24 hrs (reference value: 27.61+/- 3.72 U/mg of protein); format: functional
MCF7 [22] = test: Effect on CAT level in human MCF7 cells assessed per mg protein at 10 ug/ml after 24 hrs (reference value: 7.90+/- 0.67 U/mg of protein); format: functional
MCF7 [23] = test: Increase in SOD level in human MCF7 cells; format: functional, cell-based
MCF7 [24] = test: Effect on glutathione level in human MCF7 cells assessed per mg protein at 10 ug/ml by Ellman method after 24 hrs (reference value: 39.82 +/- 4.20 nmol/mg of protein); format: functional
MCF7 [25] = test: Effect on DNA level in human MCF7 cells assessed per 10 '6 cells at 5 ug/ml after 24 hrs (reference value: 6.80 +/- 0.70 ug/10^6 cells); format: functional; how it was run: as §1
MCF7 [26] = test: Effect on glutathione level in human MCF7 cells assessed per mg protein at 5 ug/ml by Ellman method after 24 hrs (reference value: 39.82 +/- 4.20 nmol/mg of protein); format: functional
MCF7 [27] = test: Effect on glutathione peroxidase level in human MCF7 cells assessed per mg protein at 5 ug/ml after 24 hrs (reference value: 11.20 +/- 1.36 U/mg of protein); format: functional
MCF7 [28] = test: Decrease in CAT level in human MCF7 cells; format: functional, cell-based
MCF7 [29] = test: Effect on CAT level in human MCF7 cells assessed per mg protein at 2 ug/ml after 24 hrs (reference value: 7.90+/- 0.67 U/mg of protein); format: functional
MCF7 [30] = test: Effect on glutathione peroxidase level in human MCF7 cells assessed per mg protein at 10 ug/ml after 24 hrs (reference value: 11.20 +/- 1.36 U/mg of protein); format: functional
MCF7 [31] = test: Effect on RNA level in human MCF7 cells assessed per 10 '6 cells at 20 ug/ml after 24 hrs (reference value: 11.50 +/- 0.70 ug/10^6 cells); format: functional; how it was run: as §1
MCF7 [32] = test: Decrease in DNA level in human MCF7 cells assessed per 10 '6 cells after 24 hrs relative to control; format: functional, cell-based; how it was run: as §1
MCF7 [33] = test: Effect on hydrogen peroxide level in human MCF7 cells assessed per mg protein at 2 ug/ml by Wolf's method after 24 hrs (reference value: 12.50 +/- 1.54 nmol/mg of protein); format: functional
MCF7 [34] = test: Effect on SOD level in human MCF7 cells assessed per mg protein at 2 ug/ml after 24 hrs (reference value: 27.61+/- 3.72 U/mg of protein); format: functional
MCF7 [35] = test: Effect on glutathione level in human MCF7 cells assessed per mg protein at 2 ug/ml by Ellman method after 24 hrs (reference value: 39.82 +/- 4.20 nmol/mg of protein); format: functional
MCF7 [36] = test: Effect on RNA level in human MCF7 cells assessed per 10 '6 cells at 5 ug/ml after 24 hrs (reference value: 11.50 +/- 0.70 ug/10^6 cells); format: functional; how it was run: as §1

Compound	Activity (MCF7 [1])	Activity (MCF7 [2]) [µg/10^6 cells]	Activity (MCF7 [3]) [nmol]	Activity (MCF7 [4]) [µg/10^6 cells]	Activity (MCF7 [5]) [µg/10^6 cells]	Activity (MCF7 [6]) [nmol]	Activity (MCF7 [7]) [nmol]	Activity (MCF7 [8])	Activity (MCF7 [9]) [nmol]	Activity (MCF7 [10]) [µg/10^6 cells]	Activity (MCF7 [11]) [U/mg protein]	Activity (MCF7 [12]) [U/mg protein]	Activity (MCF7 [13]) [U/mg protein]	Activity (MCF7 [14])	IC50 (MCF7 [14]) [µg/mL]	Activity (MCF7 [15])	Activity (MCF7 [16]) [U/mg protein]	Activity (MCF7 [17]) [U/mg protein]	Activity (MCF7 [18]) [µg/10^6 cells]	Activity (MCF7 [19])	also measured
Cc1nc(-n2ncc3c(S[C@@H]4O[C@H](CO)[C@@H](O)[C@H]4O)ncnc32)c2c3c(sc2n1)CCc1ccccc1-3	Dose-dependent effect	7.7	40.33	4.45	9.5	28.45	30	Dose-dependent effect	35.85	5.35	80.2	5.4	6	Dose-dependent effect	9.4 (≈ 17.6 µM)	Dose-dependent effect	110	5.35	4.86	Dose-dependent effect	Activity (MCF7 [20]): 9 U/mg protein; Activity (MCF7 [21]): 161 U/mg protein; Activity (MCF7 [22]): 5.7 U/mg protein; Activity (MCF7 [23]): Dose-dependent effect; Activity (MCF7 [24]): 33.11 nmol; Activity (MCF7 [25]): 5.16 µg/10^6 cells; Activity (MCF7 [26]): 40.12 nmol; Activity (MCF7 [27]): 6.6 U/mg protein; Activity (MCF7 [28]): Dose-dependent effect; Activity (MCF7 [29]): 6.85 U/mg protein; Activity (MCF7 [30]): 6 U/mg protein; Activity (MCF7 [31]): 7.22 µg/10^6 cells; Activity (MCF7 [32]): Dose-dependent effect; Activity (MCF7 [33]): 21.23 nmol; Activity (MCF7 [34]): 70.4 U/mg protein; Activity (MCF7 [35]): 43.35 nmol; Activity (MCF7 [36]): 8.9 µg/10^6 cells
Cc1nc(-n2ncc3c(=O)[nH]cnc32)c2c3c(sc2n1)CCc1ccccc1-3	Dose-dependent effect	5.81	60.3	2.7	7.6	40.6	16	Dose-dependent effect	52	4.2	126	2.65	3.6	Dose-dependent effect	4.4 (≈ 11.4 µM)	Dose-dependent effect	240	2.3	3	Dose-dependent effect	Activity (MCF7 [20]): 6.9 U/mg protein; Activity (MCF7 [21]): 290 U/mg protein; Activity (MCF7 [22]): 2.8 U/mg protein; Activity (MCF7 [23]): Dose-dependent effect; Activity (MCF7 [24]): 17.7 nmol; Activity (MCF7 [25]): 3.8 µg/10^6 cells; Activity (MCF7 [26]): 18.66 nmol; Activity (MCF7 [27]): 5.5 U/mg protein; Activity (MCF7 [28]): Dose-dependent effect; Activity (MCF7 [29]): 4 U/mg protein; Activity (MCF7 [30]): 3.11 U/mg protein; Activity (MCF7 [31]): 5.25 µg/10^6 cells; Activity (MCF7 [32]): Dose-dependent effect; Activity (MCF7 [33]): 32 nmol; Activity (MCF7 [34]): 95.6 U/mg protein; Activity (MCF7 [35]): 27.9 nmol; Activity (MCF7 [36]): 6.4 µg/10^6 cells
COCCSc1ncnc2c1cnn2-c1nc(C)nc2sc3c(c12)-c1ccccc1CC3	Dose-dependent effect	5.21	66.8	2.5	6.2	45.77	15.6	Dose-dependent effect	58.5	4	136	2.9	3.4	Dose-dependent effect	4.3 (≈ 9.34 µM)	Dose-dependent effect	310	2.1	2.96	Dose-dependent effect	Activity (MCF7 [20]): 6 U/mg protein; Activity (MCF7 [21]): 310 U/mg protein; Activity (MCF7 [22]): 3 U/mg protein; Activity (MCF7 [23]): Dose-dependent effect; Activity (MCF7 [24]): 18.75 nmol; Activity (MCF7 [25]): 3.44 µg/10^6 cells; Activity (MCF7 [26]): 20.95 nmol; Activity (MCF7 [27]): 5.65 U/mg protein; Activity (MCF7 [28]): Dose-dependent effect; Activity (MCF7 [29]): 3.9 U/mg protein; Activity (MCF7 [30]): 4 U/mg protein; Activity (MCF7 [31]): 4.8 µg/10^6 cells; Activity (MCF7 [32]): Dose-dependent effect; Activity (MCF7 [33]): 30.75 nmol; Activity (MCF7 [34]): 105 U/mg protein; Activity (MCF7 [35]): 23.6 nmol; Activity (MCF7 [36]): 5.72 µg/10^6 cells

Reference: ChEMBL document CHEMBL1759915, “Synthesis and anticancer effects of some novel pyrazolo[3,4-d]pyrimidine derivatives by generating reactive oxygen species in human breast adenocarcinoma cells” (Eur J Med Chem, 2011)
